Data as given in the M2OR odorant receptor database.
Substitutions are numbered along the chain they refer to.

Key:
Details in all cases: stereoisomer not certain
O2T11 = tested on: T1, O2T11
T1 sequence (whole entry): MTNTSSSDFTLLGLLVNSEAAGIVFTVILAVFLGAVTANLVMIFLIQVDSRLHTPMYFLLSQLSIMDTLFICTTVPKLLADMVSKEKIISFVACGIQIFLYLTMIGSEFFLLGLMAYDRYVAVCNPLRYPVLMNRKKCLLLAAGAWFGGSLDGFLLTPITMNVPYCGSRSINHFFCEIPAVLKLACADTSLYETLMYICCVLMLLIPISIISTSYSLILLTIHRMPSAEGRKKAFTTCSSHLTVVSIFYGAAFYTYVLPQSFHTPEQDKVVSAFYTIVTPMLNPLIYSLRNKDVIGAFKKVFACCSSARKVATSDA
How it was run: (§1)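 Each entry records the cell line, G-protein, co-transfected protein and tags used. Methods varied with the source, often transient luciferase assays in mammalian cell lines. A receptor–molecule pair is called responsive (active) if the original authors judged its signal statistically different from baseline and non-responsive (inactive) otherwise.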

O2T27 L36V V134D = tested on: T2, O2T27 L36V V134D
T2 sequence (whole entry): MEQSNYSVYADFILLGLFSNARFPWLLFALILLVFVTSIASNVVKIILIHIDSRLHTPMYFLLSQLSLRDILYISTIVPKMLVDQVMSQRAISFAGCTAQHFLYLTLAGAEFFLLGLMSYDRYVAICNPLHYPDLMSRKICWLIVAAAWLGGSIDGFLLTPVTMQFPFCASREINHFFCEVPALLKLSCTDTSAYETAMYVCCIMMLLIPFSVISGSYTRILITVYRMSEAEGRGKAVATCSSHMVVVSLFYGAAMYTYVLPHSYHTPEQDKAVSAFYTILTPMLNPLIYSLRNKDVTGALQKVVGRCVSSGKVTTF
How it was run: as §1

O2T29 Q24R = tested on: T3, O2T29 Q24R
T3 sequence (whole entry): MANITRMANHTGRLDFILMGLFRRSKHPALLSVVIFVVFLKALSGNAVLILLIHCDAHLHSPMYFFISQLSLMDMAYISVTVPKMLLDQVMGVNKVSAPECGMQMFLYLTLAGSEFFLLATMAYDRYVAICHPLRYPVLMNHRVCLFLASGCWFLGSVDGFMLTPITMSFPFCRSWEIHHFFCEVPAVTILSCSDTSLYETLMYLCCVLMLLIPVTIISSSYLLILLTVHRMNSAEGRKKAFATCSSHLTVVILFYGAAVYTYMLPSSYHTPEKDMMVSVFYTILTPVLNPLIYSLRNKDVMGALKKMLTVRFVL
How it was run: as §1

O2T33 A169V = tested on: T4, O2T33 A169V
T4 sequence (whole entry): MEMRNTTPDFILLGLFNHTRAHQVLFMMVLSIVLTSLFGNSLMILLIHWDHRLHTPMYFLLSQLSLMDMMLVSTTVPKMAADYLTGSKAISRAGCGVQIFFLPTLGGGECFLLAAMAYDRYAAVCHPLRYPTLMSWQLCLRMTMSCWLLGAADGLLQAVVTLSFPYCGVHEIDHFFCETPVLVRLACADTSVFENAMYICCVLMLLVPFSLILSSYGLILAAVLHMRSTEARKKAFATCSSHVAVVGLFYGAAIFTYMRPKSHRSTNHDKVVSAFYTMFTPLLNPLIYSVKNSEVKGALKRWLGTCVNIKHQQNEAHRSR
How it was run: as §1

O2T33 G297E I309L = tested on: T5, O2T33 G297E I309L
T5 sequence (whole entry): T4 sequence (whole entry) with V169A, G297E, I309L
How it was run: as §1

O2T34 Q6P R267P = tested on: T6, O2T34 Q6P R267P
T6 sequence (whole entry): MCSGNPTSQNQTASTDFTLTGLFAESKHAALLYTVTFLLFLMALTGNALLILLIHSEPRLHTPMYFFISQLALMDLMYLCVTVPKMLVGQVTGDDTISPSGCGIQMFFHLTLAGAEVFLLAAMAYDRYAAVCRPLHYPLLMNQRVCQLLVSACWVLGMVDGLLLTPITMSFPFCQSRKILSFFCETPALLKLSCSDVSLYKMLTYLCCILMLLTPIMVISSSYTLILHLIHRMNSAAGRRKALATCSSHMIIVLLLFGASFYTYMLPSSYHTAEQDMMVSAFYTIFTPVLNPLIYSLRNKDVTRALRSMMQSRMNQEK
How it was run: as §1

O2T34 R267P = tested on: T7, O2T34 R267P
T7 sequence (whole entry): T6 sequence (whole entry) with P6Q
How it was run: as §1

O4A47 = tested on: T8, O4A47
T8 sequence (whole entry): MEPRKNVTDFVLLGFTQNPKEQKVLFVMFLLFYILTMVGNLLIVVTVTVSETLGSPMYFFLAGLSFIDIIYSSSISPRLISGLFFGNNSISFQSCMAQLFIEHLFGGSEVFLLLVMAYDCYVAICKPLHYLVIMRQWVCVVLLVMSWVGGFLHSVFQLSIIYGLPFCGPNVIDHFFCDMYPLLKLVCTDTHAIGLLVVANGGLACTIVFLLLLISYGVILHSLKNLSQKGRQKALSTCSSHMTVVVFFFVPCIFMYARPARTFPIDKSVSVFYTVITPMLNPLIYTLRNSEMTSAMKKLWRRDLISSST
How it was run: as §1

O4C46 S240F C252Y K288R = tested on: O4C46 S240F C252Y K288R
How it was run: as §1

O4F15 A272T = tested on: T9, O4F15 A272T
T9 sequence (whole entry): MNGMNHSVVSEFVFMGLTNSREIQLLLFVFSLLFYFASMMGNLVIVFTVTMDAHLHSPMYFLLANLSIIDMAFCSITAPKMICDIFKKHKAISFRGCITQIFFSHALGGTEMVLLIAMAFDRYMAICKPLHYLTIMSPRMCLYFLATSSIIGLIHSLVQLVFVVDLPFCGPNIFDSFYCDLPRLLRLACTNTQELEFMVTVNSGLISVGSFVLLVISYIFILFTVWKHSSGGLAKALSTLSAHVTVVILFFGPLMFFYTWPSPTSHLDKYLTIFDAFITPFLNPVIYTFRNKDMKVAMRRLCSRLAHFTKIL
How it was run: as §1

Measured: odorant receptor agonist call

CCC1OC(C)=C(O)C1=O (centres undefined)
inactive: O2T11 | O2T27 L36V V134D | O2T29 Q24R | O2T33 A169V | O2T33 G297E I309L | O2T34 Q6P R267P | O2T34 R267P | O4A47 | O4C46 S240F C252Y K288R | O4F15 A272T

CC1=NC(C)C(C)S1 (centres undefined)
inactive: O2T11 | O2T27 L36V V134D | O2T29 Q24R | O2T33 A169V | O2T33 G297E I309L | O2T34 Q6P R267P | O2T34 R267P | O4A47 | O4C46 S240F C252Y K288R | O4F15 A272T

CC1=C(O)C(=O)C(C)O1 (centres undefined)
inactive: O2T11 | O2T27 L36V V134D | O2T29 Q24R | O2T33 A169V | O2T33 G297E I309L | O2T34 Q6P R267P | O2T34 R267P | O4A47 | O4C46 S240F C252Y K288R | O4F15 A272T

Cc1cnc(C)c(C)n1
inactive: O2T11 | O2T27 L36V V134D | O2T29 Q24R | O2T33 A169V | O2T33 G297E I309L | O2T34 Q6P R267P | O2T34 R267P | O4A47 | O4C46 S240F C252Y K288R | O4F15 A272T

CCCC(S)CCOC(C)=O (centres undefined)
inactive: O2T11 | O2T27 L36V V134D | O2T29 Q24R | O2T33 A169V | O2T33 G297E I309L | O2T34 Q6P R267P | O2T34 R267P | O4A47 | O4C46 S240F C252Y K288R | O4F15 A272T

CCC1OC(=O)C(O)=C1C (centres undefined)
inactive: O2T11 | O2T27 L36V V134D | O2T29 Q24R | O2T33 A169V | O2T33 G297E I309L | O2T34 Q6P R267P | O2T34 R267P | O4A47 | O4C46 S240F C252Y K288R | O4F15 A272T

CC1=C(O)C(=O)OC1C (centres undefined)
inactive: O2T11 | O2T27 L36V V134D | O2T29 Q24R | O2T33 A169V | O2T33 G297E I309L | O2T34 Q6P R267P | O2T34 R267P | O4A47 | O4C46 S240F C252Y K288R | O4F15 A272T

CCCCCCC=CCCC=O
inactive: O2T11 | O2T27 L36V V134D | O2T29 Q24R | O2T33 A169V | O2T33 G297E I309L | O2T34 Q6P R267P | O2T34 R267P | O4A47 | O4C46 S240F C252Y K288R
